The test system of test [1] is SK-OV-3. The test is described as follows: Cytotoxicity against human SKOV3 cells assessed as reduction in cell viability at 10 uM measured after 72 hrs by SRB assay relative to control. The test is classed as functional. The following applies: SK-OV-3, 72 h, read-out: GI. The essentials: (§1)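 Adherent cells were seeded at 1-5 × 10⁴/well and grown 24 h at 37 °C in 5% CO₂. They were treated at a single 10 µM concentration for 72 h in triplicate wells. Read-out was SRB staining after TCA fixation, with dye dissolved in Tris base and OD read at 565 nm. Viability was expressed relative to control.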

Test [2] deals with SK-OV-3. The test is described as follows: Induction of apoptosis in human SKOV3 cells assessed as upregulation of p53 expression at 3 uM measured after 24 to 48 hrs by Hoechst-33342 staining-based immunofluorescent analysis relative to DMSO-control. Format: functional, cell-based. The essentials: (§2)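 SKOV3 cells in 24-well plates were given 3 µM compound or DMSO. They were fixed with 4% paraformaldehyde for 20 min, permeabilized with 0.3% Triton X-100 for 10 min and blocked with sheep serum. Primary antibody (caspase-3, p53, Bcl-2 or Bax) was applied overnight at 4 °C, then fluorescein-conjugated secondary for 1 h and Hoechst 33342 for 15 min. Slides were imaged by fluorescence microscopy.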

In test [3] the test system is SK-OV-3. The test is described as follows: Induction of apoptosis in human SKOV3 cells assessed as effect on Bax expression at 3 uM measured after 24 to 48 hrs by Hoechst-33342 staining-based immunofluorescent analysis relative to DMSO-control. The test is classed as functional, cell-based. The essentials:
as §2

Test [4] relates to SK-OV-3. The test is described as follows: Induction of apoptosis in human SKOV3 cells assessed as upregulation of caspase3 expression at 3 uM measured after 24 to 48 hrs by Hoechst-33342 staining-based immunofluorescent analysis relative to DMSO-control. The test is classed as functional, cell-based. The essentials:
as §2

In test [5] the test system is SK-OV-3. The test is described as follows: Cell cycle arrest in human SKOV3 cells assessed as accumulation at S phase at 3 uM measured after 48 hrs by propidium iodide staining-based FACS analysis(reference value: 37.31 +/- 3.48%). The test is classed as functional. For orientation: A flow cytometer gives signals particle by particle.
For test [6], the system named is SW1990. Put plainly: Cytotoxicity against human SW1990 cells assessed as reduction in cell viability measured after 72 hrs by SRB assay. The test is classed as functional, cell-based. The following applies: SW1990, 72 h. The essentials:
(§3)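 Adherent cells in log phase were seeded at 1-5 × 10⁴/well and grown 24 h at 37 °C in 5% CO₂. They were exposed to 10 concentrations for 72 h, three wells each, then fixed with TCA and stained with SRB. Bound dye was dissolved in Tris base and read at OD 565 nm. Survival was expressed relative to vehicle (100%). Means came from ≥3 independent experiments, and apparent IC50 was read from the dose-response curves.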
In general terms: The SRB assay estimates cell density from bound dye.

For test [7], the system named is A549. Put plainly: Cytotoxicity against human A549 cells assessed as reduction in cell viability measured after 72 hrs by SRB assay. The test is classed as functional, cell-based. The following applies: A549, 72 h. An outline of the steps: as §3
In test [8] the test system is SK-OV-3. The test is described as follows: Cell cycle arrest in human SKOV3 cells assessed as accumulation at G0/G1 phase at 3 uM measured after 48 hrs by propidium iodide staining-based FACS analysis (reference value: 49.47 +/- 1.91%). Format: functional.
The subject of test [9] is SW1990. The test is described as follows: Cytotoxicity against human SW1990 cells assessed as reduction in cell viability at 10 uM measured after 72 hrs by SRB assay relative to control. The test is classed as functional. Particulars: SW1990, 72 h, read-out: GI. The essentials: as §1
The test system of test [10] is SK-OV-3. Put plainly: Induction of apoptosis in human SKOV3 cells assessed as downregulation of Bcl2 expression at 3 uM measured after 24 to 48 hrs by Hoechst-33342 staining-based immunofluorescent analysis relative to DMSO-control. The test is classed as functional, cell-based. The essentials:
as §2

In test [11] the test system is Raji. Put plainly: Cytotoxicity against human Raji cells assessed as reduction in cell viability measured after 72 hrs by MTT assay. The test is classed as functional, cell-based. An outline of the steps: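 Raji suspension cells (RPMI 1640, 10% FBS) were seeded at 1-5 × 10⁴/well and grown 24 h at 37 °C in 5% CO₂. They were exposed to 10 concentrations for 72 h in triplicate wells. MTT was added for 4 h, then HCl/isopropanol/SDS was added overnight, and OD was read at 550 nm. Data are means of ≥3 independent experiments, relative to vehicle, with apparent IC50 taken from the dose-response curves.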
A general note: Tetrazolium assays rely on reduction of a dye to a coloured formazan, in cell work by metabolically active cells.

Test [12] concerns SK-OV-3. The test is described as follows: Cell cycle arrest in human SKOV3 cells assessed as decrease in accumulation at G2/M phase at 3 uM measured after 48 hrs by propidium iodide staining-based FACS analysis. Format: functional.
Test [13] concerns MDA-MB-231. Put plainly: Cytotoxicity against human MDA-MB-231 cells assessed as reduction in cell viability at 10 uM measured after 72 hrs by SRB assay relative to control. The following applies: MDA-MB-231, 72 h, read-out: GI. Format: functional. The essentials:
as §1

The test system of test [14] is MDA-MB-231. The test is described as follows: Cytotoxicity against human MDA-MB-231 cells assessed as reduction in cell viability measured after 72 hrs by SRB assay. The test is classed as functional, cell-based. The following applies: MDA-MB-231, 72 h. The essentials: as §3
For test [15], the system named is HeLa. The test is described as follows: Cytotoxicity against human HeLa cells assessed as reduction in cell viability at 10 uM measured after 72 hrs by SRB assay relative to control. Format: functional. Particulars: read-out: GI. The essentials: as §1
The test system of test [16] is A549. The test is described as follows: Cytotoxicity against human A549 cells assessed as reduction in cell viability at 10 uM measured after 72 hrs by SRB assay relative to control. Format: functional. Particulars: A549, 72 h, read-out: GI. An outline of the steps:
as §1

Test [17] concerns HeLa. Put plainly: Cytotoxicity against human HeLa cells assessed as reduction in cell viability measured after 72 hrs by SRB assay. Format: functional, cell-based. An outline of the steps:
as §3

The subject of test [18] is Raji. Put plainly: Cytotoxicity against human Raji cells assessed as reduction in cell viability at 10 uM measured after 72 hrs by MTT assay relative to control. Format: functional. Particulars: read-out: GI. An outline of the steps: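 Raji suspension cells were seeded at 1-5 × 10⁴/well and grown 24 h. They were treated at 10 µM for 72 h in triplicate wells. Read-out was MTT for 4 h, then solubilization in HCl/isopropanol/SDS overnight and OD at 550 nm, relative to control.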

Test [19] has as its system SK-OV-3. The test is described as follows: Cytotoxicity against human SKOV3 cells assessed as reduction in cell viability measured after 72 hrs by SRB assay. The test is classed as functional, cell-based. Particulars: SK-OV-3, 72 h. An outline of the steps:
as §3

The source of these data is ChEMBL document CHEMBL4007381, “Synthesis, X-ray crystal structure and anti-tumor activity of calix[n]arene polyhydroxyamine derivatives” (Eur J Med Chem, 2016).

Calls of active or inactive are those of the source. No cut-off for these calls is given here.

For orientation: IC50 means the concentration that gives 50% inhibition. `CC(C)(C)c1cc2c(O)c(c1)Cc1cc(C(C)(C)C)cc(c1OCC(=O)NCCO)Cc1cc(C(C)(C)C)cc(c1O)Cc1cc(C(C)(C)C)cc(c1OCC(=O)NCCO)C2`: the inhibition of growth at 10 µM was determined as 97% with SK-OV-3 [1]; 95% in the test on SW1990 [9]; 99% with MDA-MB-231 [13]; 100% in the test with HeLa [15]; 89% in the test with A549 [16]; 100% in the test with Raji [18]. Also, the result with SK-OV-3 [2], with SK-OV-3 [4], in the test on SK-OV-3 [10] and in the test on SK-OV-3 [12] was Active. Moreover, the outcome in the test with SK-OV-3 [3] was inactive. Further, the Activity in the test on SK-OV-3 [5] came to 24.19%; in the test on SK-OV-3 [8] it was 64.25%. Further, the half-maximal inhibitory concentration (IC50) with SW1990 [6] was 4.3 µM; in the test on A549 [7] it was 4 µM; with Raji [11], 5 µM; with MDA-MB-231 [14], 5.3 µM; in the test on HeLa [17], 2.7 µM; in the test on SK-OV-3 [19], 2.8 µM.
